Experimental data taken from ChEMBL document CHEMBL5335790, “Design, synthesis and biological evaluation of novel 2,4-thiazolidinedione derivatives able to target the human BAG3 protein” (Eur J Med Chem, 2023).
The source made the active and inactive calls. No cut-off for these calls is given here.

Key:
[1] = biological target: T1, BAG family molecular chaperone regulator 3 (Homo sapiens, UniProt O95817); assay: Binding affinity to CM4 sensorchip immobilized C-terminal His tagged human BAG3 transfected in HEK293T cells assessed as binding capacity at 50 uM by SPR analysis
T1 sequence (O95817 whole entry): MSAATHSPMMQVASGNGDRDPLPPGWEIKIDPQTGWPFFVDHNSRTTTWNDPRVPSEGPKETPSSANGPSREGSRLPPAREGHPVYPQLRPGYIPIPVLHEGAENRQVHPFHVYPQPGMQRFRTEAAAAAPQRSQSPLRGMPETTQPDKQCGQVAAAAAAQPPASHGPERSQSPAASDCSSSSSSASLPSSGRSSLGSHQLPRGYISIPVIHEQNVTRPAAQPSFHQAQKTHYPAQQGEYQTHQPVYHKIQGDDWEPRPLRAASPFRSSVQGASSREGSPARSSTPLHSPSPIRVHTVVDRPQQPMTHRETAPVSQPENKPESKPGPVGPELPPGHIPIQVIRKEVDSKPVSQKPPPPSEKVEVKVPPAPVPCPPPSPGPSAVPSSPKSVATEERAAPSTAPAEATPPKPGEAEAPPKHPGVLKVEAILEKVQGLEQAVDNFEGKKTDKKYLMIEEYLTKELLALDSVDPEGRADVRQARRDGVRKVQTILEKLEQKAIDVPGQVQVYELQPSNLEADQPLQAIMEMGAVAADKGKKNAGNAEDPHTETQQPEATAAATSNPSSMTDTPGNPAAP
Summary of the method: (§1)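 SPR screen on BAG3-His amine-coupled to a CM4 chip at 60 µg/mL in pH 2.8 acetate. Compound at 50 µM in PBS with 5% DMSO and 0.05% P20 was injected for 90 s at 30 µL/min, then washed. Chip regenerated with 10 mM glycine pH 3. Bound RU read at equilibrium against a void flow cell; 3–10 repeats, mean ± SEM.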

RS4-11 = assay: Antiproliferative activity against human RS4-11 cells assessed as cell growth inhibition incubated for 72 hrs by resazurin dye based analysis; type: functional
Summary of the method: (§2)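 Cells seeded at 2000/well, treated 24 h later with compounds in a 6-point 2-fold dose series, duplicate wells, two independent experiments. After 72 h, resazurin was added at 44 µM final for 3 h at 37 °C and fluorescence was read at 590 nm. Viability was normalized to 1 µM bortezomib (positive) and 0.5% DMSO (negative) controls. GI50 is the mean ± SEM of dose-response curves.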

A549 = assay: Antiproliferative activity against human A549 cells assessed as cell growth inhibition incubated for 72 hrs by resazurin dye based analysis; type: functional; summary of the method: as §2
HD-MB03 = assay: Antiproliferative activity against human HD-MB03 cells assessed as cell growth inhibition incubated for 72 hrs by resazurin dye based analysis; type: functional; summary of the method: as §2
[2] = biological target: T1, BAG family molecular chaperone regulator 3; assay: Binding affinity to CM4 sensorchip immobilized glycosylated C-terminal His tagged human BAG3 transfected in HEK293T cells assessed as dissociation constant by SPR analysis
Summary of the method: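 SPR single-cycle kinetics on CM4-immobilized HEK-293T-expressed BAG3-His. Increasing compound concentrations in PBS with 5% DMSO and 0.05% P20 were injected at 30 µL/min without regeneration between injections, with blank subtraction. Kd from steady-state analysis, reported as mean ± SEM and compared by Student t-test.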

[3] = biological target: T1, BAG family molecular chaperone regulator 3; assay: Binding affinity to CM4 sensorchip immobilized C-terminal His tagged human BAG3 transfected in HEK293T cells at 50 uM by SPR analysis; summary of the method: as §1
[4] = Cytotoxicity against PHA stimulated human PBMC cells assessed as cell growth inhibition incubated for 72 hrs by MTT assay; type: toxicity, cell-based
[5] = Cytotoxicity against resting human PBMC cells assessed as cell growth inhibition incubated for 72 hrs by MTT assay; type: toxicity, cell-based
[6] = biological target: T1, BAG family molecular chaperone regulator 3; assay: Binding affinity to C-terminal His tagged human BAG3 transfected in HEK293T cells assessed as intermolecular nuclear overhauser effect mediated protein magnetization at 125 uM by waterLOGSY experiment; type: cell-based
Summary of the method: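 Ligand-observed NMR in 50 mM sodium phosphate pH 7.8, 150 mM NaCl, 0.04% NaN3, 1.3% DMSO-d6, 5% D2O. Compound at 125 µM with 5 µM BAG3-His (HEK-293T expressed, purified by IMAC and SEC), each also run without protein. WaterLOGSY used 240 scans, 1.5 s mixing and water inversion at 4.7 ppm. STD used 256 scans with protein saturation at 0.4 ppm.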

SMILES | Activity [1] | GI50 (RS4-11) | GI50 (A549) | GI50 (HD-MB03) | Kd [2] | Activity [3] | GI50 at 72 h [4] | GI50 at 72 h [5] | Activity [6]
CCOC(=O)C(C)N1C(=O)S/C(=C\c2ccc3[nH]cnc3c2)C1=O (racemic) | > 5 RU | > 100 µM | > 100 µM | 42.5 µM | 198 µM | – | – | – | –
CCOCCN1C(=O)S/C(=C\c2ccc(O)c(O)c2)C1=O | – | 6.1 µM | 34.3 µM | 17.8 µM | – | inactive | – | – | –
CCOC(=O)CN1C(=O)S/C(=C\c2cccc(O)c2)C1=O | – | 55 µM | > 100 µM | 40.7 µM | – | inactive | – | – | –
CCOC(=O)CN1C(=O)S/C(=C(/C)c2ccc(O)c(O)c2)C1=O | – | 7.25 µM | 44.2 µM | 6.4 µM | – | inactive | – | – | –
CC(C(=O)N1CCOCC1)N1C(=O)S/C(=C\c2ccc(N3CCOCC3)cc2)C1=O (racemic) | < 5 RU | > 100 µM | > 100 µM | > 100 µM | – | – | – | – | –
CCOC(=O)C(C)N1C(=O)/C(=C/c2ccc(O)c(O)c2)N(C)C1=O (stereo unspecified) | – | 17.8 µM | 52.6 µM | 53.3 µM | – | inactive | – | – | –
CCOC(=O)CN1C(=O)S/C(=C\c2ccc(O)cc2)C1=O | – | > 100 µM | > 100 µM | 29.5 µM | – | inactive | – | – | –
CCOC(=O)CN1C(=O)S/C(=C\c2ccc3c(c2)OCCO3)C1=O | – | > 100 µM | > 100 µM | > 100 µM | – | inactive | – | – | –
CCOC(=O)C(C)N1C(=O)S/C(=C\c2ccc(O)nc2)C1=O (racemic) | – | > 100 µM | > 100 µM | > 100 µM | – | inactive | – | – | –
CCOC(=O)C(CC)N1C(=O)S/C(=C\c2ccc(O)c(O)c2)C1=O (racemic) | > 5 RU | 5.13 µM | 29.3 µM | 11.7 µM | – | – | – | – | –
CCOC(=O)C(C)N1C(=O)S/C(=C\c2cc(Cl)c(O)c(Cl)c2)C1=O (racemic) | < 5 RU | 47.2 µM | 72.5 µM | 45.6 µM | – | – | – | – | –
CCOC(=O)C(C)N1C(=O)N/C(=C\c2ccc(O)c(O)c2)C1=O (racemic) | – | 11.9 µM | 54.1 µM | 16.9 µM | – | inactive | – | – | –
CCOC(=O)C(C)N1C(=O)S/C(=C\c2ccc(O)c(O)c2)C1=O (racemic) | > 5 RU | 5.1 µM | 32.5 µM | 25.3 µM | 286 µM | – | – | – | –
CN(C)C(=O)CN1C(=O)S/C(=C\c2ccc(O)c(O)c2)C1=O | – | 25.6 µM | 48.3 µM | 36.4 µM | – | inactive | – | – | –
CCOC(=O)C(c1ccccc1)N1C(=O)S/C(=C\c2ccc(O)c(O)c2)C1=O (racemic) | > 5 RU | 9.53 µM | 33.3 µM | 17.6 µM | 366 µM | – | – | – | –
CCOC(=O)C(C)N1C(=O)S/C(=C\c2ccc(O)c(Cl)c2)C1=O (racemic) | – | 38.1 µM | 49.4 µM | 26.5 µM | – | inactive | – | – | –
O=C(CN1C(=O)S/C(=C\c2cc(Cl)c(O)c(Cl)c2)C1=O)N1CCOCC1 | – | > 100 µM | > 100 µM | > 100 µM | – | inactive | – | – | –
CCOC(=O)CN1C(=O)S/C(=C\c2ccc(F)cc2)C1=O | – | > 100 µM | > 100 µM | 34.7 µM | – | inactive | – | – | –
O=C(CN1C(=O)S/C(=C\c2ccc(O)c(O)c2)C1=O)OCc1ccccc1 | – | – | – | – | – | inactive | – | – | –
CCOC(=O)C(C1CC1)N1C(=O)S/C(=C\c2ccc(O)c(O)c2)C1=O (racemic) | > 5 RU | 6.83 µM | 28.1 µM | 15.5 µM | 204 µM | – | – | – | –
O=C1OCCC1N1C(=O)S/C(=C\c2ccc(O)c(O)c2)C1=O (stereo unspecified) | < 5 RU | 18.1 µM | 50.2 µM | 20.7 µM | – | – | – | – | –
CCOC(=O)C(C)N1C(=O)S/C(=C\c2ccc3c(c2)NC(=O)CO3)C1=O (racemic) | – | 28.1 µM | > 100 µM | 40.7 µM | – | inactive | – | – | –

SMILES | Activity [1] | GI50 (RS4-11) | GI50 (A549) | GI50 (HD-MB03) | Kd [2] | Activity [3] | GI50 at 72 h [4] | GI50 at 72 h [5] | Activity [6]
CCOC(=O)C(C)N1C(=O)S/C(=C\c2ccc(F)c(O)c2)C1=O (racemic) | – | > 100 µM | > 100 µM | > 100 µM | – | inactive | – | – | –
CC(C(=O)N1CCCCC1)N1C(=O)S/C(=C\c2ccc(O)c(O)c2)C1=O (racemic) | > 5 RU | 8.6 µM | 29.4 µM | 13.9 µM | 150 µM | – | – | – | –
CCOC(=O)CN1C(=O)SC(Cc2ccc(O)c(O)c2)C1=O (stereo unspecified) | – | 27.6 µM | > 100 µM | 49 µM | – | inactive | – | – | –
CCOC(=O)CN1C(=O)S/C(=C\c2ccc(OC)c(OC)c2)C1=O | – | > 100 µM | > 100 µM | 45 µM | – | inactive | – | – | –
CCOC(=O)C(C)N1C(=O)S/C(=C\c2ccc(NS(C)(=O)=O)cc2)C1=O (racemic) | – | 50.3 µM | > 100 µM | 17.6 µM | – | – | – | – | –
CCOC(=O)C(C)N1C(=O)S/C(=C\c2ccc(Cl)c(O)c2)C1=O (racemic) | < 5 RU | 60.6 µM | > 100 µM | 5.26 µM | – | – | – | – | –
CCOC(=O)C(C)N1C(=O)S/C(=C\c2cc(F)c(O)c(F)c2)C1=O (racemic) | – | > 100 µM | > 100 µM | > 100 µM | – | inactive | – | – | –
CCNC(=O)C(C)N1C(=O)S/C(=C\c2ccc(O)c(O)c2)C1=O (racemic) | – | 24.8 µM | 70.9 µM | 53.1 µM | – | inactive | – | – | –
CCOC(=O)C(C)N1C(=O)S/C(=C\c2ccc3cn[nH]c3c2)C1=O (racemic) | < 5 RU | 17.8 µM | 57.5 µM | 26.3 µM | – | – | – | – | –
CCOC(=O)CN1C(=O)S/C(=C\c2ccc(O)c(O)c2)C1=O | – | 6.4 µM | 42.5 µM | 14.8 µM | 233 µM | – | > 100 µM | > 100 µM | Active
CCOC(=O)CN1C(=O)S/C(=C\c2ccc(O)c(F)c2)C1=O | – | > 100 µM | > 100 µM | 58.3 µM | – | inactive | – | – | –
CC(C(=O)N1CCC2(CC1)OCCO2)N1C(=O)S/C(=C\c2ccc(O)c(O)c2)C1=O (racemic) | < 5 RU | 13.4 µM | 44.1 µM | 31.4 µM | – | – | – | – | –
CCOC(=O)Cc1csc(Oc2ccc(O)cc2)n1 | < 5 RU | > 100 µM | > 100 µM | > 100 µM | – | – | – | – | –
CCOC(=O)CN1C(=O)S/C(=C\c2ccc(OC)nc2)C1=O | – | > 100 µM | > 100 µM | 41.1 µM | – | inactive | – | – | –
O=C(CN1C(=O)S/C(=C\c2ccc(O)c(O)c2)C1=O)N1CCOCC1 | > 5 RU | 24.8 µM | 49.4 µM | 33.1 µM | 152 µM | – | – | – | –
O=C(O)CN1C(=O)S/C(=C\c2ccc(O)c(O)c2)C1=O | – | > 100 µM | > 100 µM | > 100 µM | – | inactive | – | – | –
CC(C(=O)N1CC2(COC2)C1)N1C(=O)S/C(=C\c2ccc(O)c(O)c2)C1=O (racemic) | – | > 100 µM | > 100 µM | > 100 µM | – | inactive | – | – | –
CCOC(=O)C(C)N1C(=O)S/C(=C\c2ccc3[nH]ncc3c2)C1=O (racemic) | < 5 RU | 50.5 µM | 68 µM | 28.3 µM | – | – | – | – | –
CC(C(=O)N1CCOCC1)N1C(=O)S/C(=C\c2ccc(N3CCCC3)cc2)C1=O (racemic) | < 5 RU | 5.2 µM | 69 µM | 7.4 µM | – | – | – | – | –
CC(C(=O)N1CCOCC1)N1C(=O)S/C(=C\c2ccc(O)c(O)c2)C1=O (racemic) | – | 14.1 µM | 47.9 µM | 48.7 µM | – | inactive | – | – | –
CCOC(=O)CN1C(=O)S/C(=C\c2ccc(Cl)c(Cl)c2)C1=O | – | > 100 µM | > 100 µM | > 100 µM | – | inactive | – | – | –
CS(=O)(=O)Nc1ccc(/C=C2\SC(=O)N(CC(=O)N3CCOCC3)C2=O)cc1 | – | 12.4 µM | 47.7 µM | 47.4 µM | – | inactive | – | – | –
